For six compounds, MIC and Activity results are on record in ChEMBL document CHEMBL1142097, “EthA, a common activator of thiocarbamide-containing drugs acting on different mycobacterial targets” (Antimicrob Agents Chemother, 2007).

Test [1] in a line: Antimycobacterial activity against Mycobacterium bovis BCG str. Pasteur 1173P2 overexpressing ethA gene. The test is classed as functional. Particulars: Mycobacterium tuberculosis variant bovis BCG. The gist of the method:
(§1)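 Agar MIC on Middlebrook 7H9 or 7H11 with OADC (ADC substituted for isoxyl-type drugs) plus graded drug levels; serial 10-fold dilutions of actively growing culture plated, incubated 37°C for 10–14 days; MIC = lowest concentration blocking 99% of growth. Recombinant Pasteur strains selected with 25 μg/ml kanamycin; ethR::hyg mutant carries a hygromycin-marked transposon in ethR.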

The test system of test [2] is Mycobacterium tuberculosis. Put plainly: Antimycobacterial activity against Mycobacterium bovis BCG NCTC 5692 with ethR-knockout mutant. The test is classed as functional, variant bovis BCG. In a few lines:
as §1

In test [3] the test system is Mycobacterium tuberculosis. Put plainly: Antimycobacterial activity against Mycobacterium bovis BCG NCTC 5692. The test is classed as functional. Particulars: Mycobacterium tuberculosis variant bovis BCG. In a few lines: as §1
A short description of test [4]: Antimycobacterial activity against Mycobacterium bovis BCG str. Pasteur 1173P2 overexpressing ethR gene. Type of test: functional. Particulars: Mycobacterium tuberculosis variant bovis BCG. In a few lines:
as §1

For test [5], the system named is Mycobacterium tuberculosis. In words: Inhibition of oleic acid synthesis in Mycobacterium bovis BCG NCTC 5692 with ethR-knockout mutant assessed as incorporation of [2-14C]acetate. Particulars: variant bovis BCG. Type of test: functional, organism-based. In a few lines: (§2)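 Mid-log cultures in Sauton medium exposed to graded drug concentrations (μg/ml) for 16 h at 37°C, then pulsed with 1 μCi/ml [2-14C]acetate for 8 h at 37°C. Cells PBS-washed, hydrolysed with 15% tetrabutylammonium hydroxide at 100°C overnight, methylated with CH3I in CH2Cl2; fatty and mycolic acid methyl esters resolved by TLC and autoradiographed.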

For test [6], the system named is Mycobacterium tuberculosis. Put plainly: Inhibition of mycolic acid synthesis in Mycobacterium bovis BCG NCTC 5692 with ethR-knockout mutant assessed as incorporation of [2-14C]acetate. The test is classed as functional, organism-based. Particulars: variant bovis BCG. The gist of the method:
as §2

Test [7] deals with Mycobacterium tuberculosis. In words: Inhibition of mycolic acid synthesis in Mycobacterium bovis BCG NCTC 5692 assessed as incorporation of [2-14C]acetate. Type of test: functional, organism-based. Particulars: variant bovis BCG. In a few lines:
as §2

Test [8] concerns Mycobacterium tuberculosis. In words: Inhibition of oleic acid synthesis in Mycobacterium bovis BCG NCTC 5692 assessed as incorporation of [2-14C]acetate. Type of test: functional, organism-based. Particulars: variant bovis BCG. In a few lines:
as §2

≈ marks a conversion by molar mass, not a printed value. Calls of active or inactive are those of the source.

Usually MIC stands for the smallest concentration in the dilution series that meets the test's criterion for growth inhibition. Read a low MIC as greater potency. On to `COc1ccc(/C(C)=N/NC(N)=S)cc1`, for which the MIC in test [1] amounted to 0.25 µg/mL (≈ 1.12 µM); in test [2], 0.25 µg/mL (≈ 1.12 µM); in test [3], 2.5 µg/mL (≈ 11.2 µM); in test [4], 0.5 µg/mL (≈ 2.24 µM).
Take `CC(C)CCSc1ccc(NC(=S)Nc2ccc(SCCC(C)C)cc2)cc1`: the result in test [5] and in test [6] was Active. Besides, the minimal inhibitory concentration (MIC) in test [1] turned out to be 5 µg/mL (≈ 11.6 µM); in test [2], 2.5 µg/mL (≈ 5.78 µM); in test [3] it was 25 µg/mL (≈ 57.8 µM); in test [4], 40 µg/mL (≈ 92.4 µM).
For the compound `CC(=O)Nc1ccc(/C=N/NC(N)=S)cc1` [AMITHIOZONE], the result in test [7] and in test [6] was Active. Besides, the minimal inhibitory concentration (MIC) in test [1] was found to be 0.25 µg/mL (≈ 1.06 µM); in test [2], 0.25 µg/mL (≈ 1.06 µM); in test [3], 2.5 µg/mL (≈ 10.6 µM); in test [4], 2.5 µg/mL (≈ 10.6 µM). Besides, the result in test [8] was inactive.
For `CCc1cc(C(N)=S)ccn1` [ETHIONAMIDE], the MIC turned out to be 0.25 µg/mL (≈ 1.5 µM) in test [1], 0.5 µg/mL (≈ 3.01 µM) in test [2], 5 µg/mL (≈ 30.1 µM) in test [3] and 10 µg/mL (≈ 60.2 µM) in test [4]. Besides, the outcome in test [6] was Active.
On to `NC(=S)N/N=C/c1cccnc1` [NICOTHIAZONE], for which the MIC in test [1] stood at 10 µg/mL (≈ 55.5 µM); in test [2], 5 µg/mL (≈ 27.7 µM); in test [3], 25 µg/mL (≈ 139 µM); in test [4], 75 µg/mL (≈ 416 µM).
For `CC(C)CCOc1ccc(NC(=S)Nc2ccc(OCCC(C)C)cc2)cc1` [TIOCARLIDE], the outcome in test [7], in test [5] and in test [8] was Active. For the same compound, the MIC in test [1] turned out to be 0.1 µg/mL (≈ 0.25 µM); in test [2], 0.5 µg/mL (≈ 1.25 µM); in test [3] it was 1 µg/mL (≈ 2.5 µM); in test [4], 0.25 µg/mL (≈ 0.624 µM).
